The results in this text go back to ChEMBL document CHEMBL4392865, “Indole Diterpenoids from an Endophytic Penicillium sp” (J Nat Prod, 2019).

The test system of one data set is L5178Y. Put plainly: Cytotoxicity against mouse L5178Y cells assessed as reduction in cell viability incubated for 72 hrs by MTT assay. The data set is classed as functional, cell-based. The method, boiled down:
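Murine L5178Y lymphoma cells were the cells tested, with kahalalide F run in parallel as the positive control. The read-out was IC50.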
Background: Tetrazolium dyes change colour on reduction, which living cells bring about.

Another data set deals with A2780. Put plainly: Cytotoxicity against human A2780 cells assessed as reduction in cell viability incubated for 72 hrs by MTT assay. The data set is classed as functional, cell-based.
For a further data set, the system named is HEK293. Put plainly: Cytotoxicity against HEK293 cells assessed as reduction in cell viability incubated for 72 hrs by MTT assay. The following applies: Homo sapiens, HEK293, 72 h. It counts as cell-based.
Data set [1] is described as follows: Selectivity index, ratio of IC50 for HEK293 cells to IC50 for human A2780 cells. The data set is classed as toxicity. The following applies: HEK293 cells versus A2780 cells, read-out: Ratio IC50. The method, boiled down:
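Selectivity index is the IC50 against HEK-293 cells divided by the IC50 against A2780 ovarian cancer cells, each from this paper's cytotoxicity testing.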

A further data set relates to J82. Put plainly: Cytotoxicity against human J82 cells assessed as reduction in cell viability incubated for 72 hrs by high content analysis based fluorescent live/dead assay. It counts as functional. The method, boiled down: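 J82 bladder cancer cells were analysed by fluorescent live/dead staining. An imaging system gave direct counts of live and dead cells, and IC50 values were derived from these counts.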

Setting [2] is: Mus musculus, L5178Y, 72 h, read-out: IC50.
[3] abbreviates: Homo sapiens, A2780, 72 h, read-out: IC50.
Setting [4] is: Homo sapiens, J82, 72 h, read-out: IC50.

The term IC50 denotes the concentration that gives 50% inhibition. Turning to `CC(C)=CCc1ccc2[nH]c3c(c2c1)C[C@@H]1CC[C@@]2(O)C4=CC(=O)[C@@H](C(C)(C)O)O[C@H]4CC[C@]2(C)[C@@]31C`, the half-maximal inhibitory concentration (IC50) in the data set with L5178Y (setting [2]) is 12.9 µM; in the data set on A2780 (a2780), “Not Active”.

Turning to `CC(C)(O)[C@H]1O[C@@]2(O)CC[C@@]3(C)[C@@H](CC[C@H]4Cc5c([nH]c6ccccc56)[C@@]43C)C2=CC1=O`, the figures for the half-inhibitory concentration (IC50) in the data set with L5178Y (setting [2]), in the data set with A2780 (a2780) and in the data set on HEK293 were 6.2 µM, “Not Active” and 39.8 µM, respectively.

Take `CC1(C)CC2=C(Cc3cc4c5c([nH]c4cc32)[C@@]2(C)[C@@H](CC[C@@]3(O)C4=CC(=O)[C@@H](C(C)(C)O)OC4=CC[C@@]32C)C5)C(C)(C)O1`: the selectivity ratio in data set [1] amounted to 4.8. The half-maximal inhibitory concentration (IC50) amounted to 8.1 µM in the data set with L5178Y (setting [2]), 7.8 µM in the data set on A2780 (setting [3]), 31.7 µM in the data set on J82 (setting [4]) and 37.4 µM in the data set with HEK293.

Regarding `CC1(C)CC2=C(Cc3cc4c(cc32)NC(=O)[C@@]2(C)[C@@H](CC[C@@]3(O)C5=CC(=O)[C@@H](C(C)(C)O)O[C@H]5CC[C@@]32C)CC4=O)C(C)(C)O1`, the selectivity ratio in data set [1] stood at 2.4. Further, the concentration for half-maximal inhibition (IC50) stood at 7.6 µM in the data set with L5178Y (setting [2]), 11.9 µM in the data set on A2780 (setting [3]), 29.4 µM in the data set on J82 (setting [4]) and 28.3 µM in the data set on HEK293.

With `CO[C@]12CC[C@@]3(C)[C@@](O)(CC[C@H]4Cc5c([nH]c6cc7c(cc56)CC5=C7CC(C)(C)OC5(C)C)[C@@]43C)C1=CC(=O)[C@@H](C(C)(C)O)O2`, the values for the half-inhibitory concentration (IC50) result in the data set on L5178Y (l5178y), in the data set with A2780 (setting [3]) and in the data set on J82 (setting [4]) were “Not Active”, 32.2 µM and 96.7 µM, respectively.

Consider `CC(C)(O)[C@H]1O[C@@]2(O)CC[C@@]3(C)C(=CC[C@H]4Cc5c([nH]c6ccccc56)[C@@]43C)C2=CC1=O`, for which the results for the IC50 in the data set with L5178Y (setting [2]), with A2780 (a2780) and with HEK293 were 5.3 µM, “Not Active” and 27.9 µM, respectively.

Take `CC(C)(O)[C@H]1O[C@H]2CC[C@@]3(C)[C@@H](CC[C@H]4Cc5c([nH]c6ccccc56)[C@@]43C)C2=C[C@H]1O`: the IC50 result with L5178Y (l5178y) is “Not Active”; in the data set on A2780 (setting [3]), 28.5 µM.

For `CC1(C)O[C@@]23CC[C@@]4(C)C(=CC[C@H]5Cc6c([nH]c7ccccc67)[C@@]54C)C2=CC(=O)[C@@H]1O3`, the selectivity ratio in data set [1] worked out at 1.8. The half-inhibitory concentration (IC50) in the data set with L5178Y (setting [2]) worked out at 5.3 µM; in the data set with A2780 (setting [3]), 12.2 µM; with J82 (setting [4]), 42.1 µM; with HEK293, 21.7 µM.

For `CO[C@]12CC[C@@]3(C)[C@@](O)(CC[C@H]4Cc5c([nH]c6ccccc56)[C@@]43C)C1=CC(=O)[C@@H](C(C)(C)O)O2`, the IC50 entry was “Not Active” in the data set on L5178Y (l5178y), 12.2 µM in the data set on A2780 (setting [3]) and 55.3 µM in the data set on J82 (setting [4]).

As for `CC1(C)CC2=C(Cc3cc4c5c([nH]c4cc32)[C@@]2(C)[C@@H](CC[C@@]3(O)C4=CC(=O)[C@@H](C(C)(C)O)O[C@H]4CC[C@@]32C)C5)C(C)(C)O1`, the concentration for half-maximal inhibition (IC50) in the data set on L5178Y (setting [2]) came out at 10.9 µM; in the data set with A2780 (setting [3]) it was 12.8 µM.

`CO[C@]12CC[C@@]3(C)[C@@](O)(CC[C@H]4CC(=O)c5cc6c(cc5NC(=O)[C@@]43C)C3=C(C6)C(C)(C)OC(C)(C)C3)C1=CC(=O)[C@@H](C(C)(C)O)O2`: the IC50 result was “Not Active” in the data set with L5178Y (l5178y), 19.4 µM with A2780 (setting [3]) and 73 µM in the data set on J82 (setting [4]).

Consider `CC(C)=CCc1ccc2[nH]c3c(c2c1)C[C@@H]1CC[C@@]2(O)C4=CC(=O)[C@@H]5O[C@@]4(CC[C@]2(C)[C@@]31C)OC5(C)C`, for which the concentration for half-maximal inhibition (IC50) result is “Not Active” in the data set with L5178Y (l5178y) and 19.8 µM with A2780 (setting [3]).

As to `CC1(C)O[C@@]23CC[C@]4(C)c5cc6[nH]c7ccccc7c6cc5CC[C@H]4C2=CC(=O)[C@@H]1O3`, in data set [1], the selectivity ratio worked out at 3.3. Further, the IC50 with L5178Y (setting [2]) is 3.6 µM; in the data set with A2780 (setting [3]) it was 8.7 µM; in the data set with J82 (setting [4]), 40.6 µM; with HEK293 it was 28.5 µM.

With `CC1(C)CC2=C(Cc3cc(C(=O)C[C@@H]4CC[C@@]5(O)C6=CC(=O)[C@@H](C(C)(C)O)O[C@H]6CC[C@]5(C)[C@@]4(C)C(=O)O)c(N)cc32)C(C)(C)O1`, the IC50 result is “Not Active” with L5178Y (l5178y), 51.5 µM in the data set on A2780 (setting [3]) and “Not Active” in the data set on J82 (j82).

Take `CC(C)(O)[C@H]1O[C@H]2CC[C@@]3(C)[C@@H](CC[C@H]4Cc5c([nH]c6ccccc56)[C@@]43C)C2=CC1=O` [DEHYDROXYPAXILLINE]: the results for the IC50 entry in the data set with L5178Y (l5178y) and in the data set with A2780 (setting [3]) were “Not Active” and 17.1 µM, respectively.

Turning to `CC(C)=CCC[C@]1(C)[C@@H](O)CC[C@@]2(C)[C@H]1CC[C@H]1Cc3c([nH]c4ccccc34)[C@@]12C` [EMINDOLE SB], in data set [1], the selectivity ratio amounted to 5.4. Besides, the IC50 was determined as 18.3 µM with L5178Y (setting [2]), 8.2 µM in the data set with A2780 (setting [3]) and 44.6 µM in the data set on HEK293.

Consider `CC(C)(O)[C@@H]1CC[C@]2(C)[C@H](CC[C@@]3(C)[C@H]2CC[C@H]2Cc4c([nH]c5ccccc45)[C@@]23C)O1` [PASPALINE], for which the selectivity ratio in data set [1] amounted to 8.1. The half-maximal inhibitory concentration (IC50) entry in the data set with L5178Y (l5178y) was “Not Active”; in the data set on A2780 (setting [3]), 5.3 µM; in the data set with HEK293, 43 µM.
